Active and inactive are the calls of the source. The calls are words filed in the database; no cut-off is given here.

In experiment [1] the test system is Yersinia pseudotuberculosis. In words: Effect on T3S in Yersinia pseudotuberculosis 3 pIB29 assessed as inhibition of light emission at 20 uM by luciferase reporter gene assay. The method in brief: (§1)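 Strain YPIII-pIB29 (yopE-luxAB transcriptional fusion, lacking YopH), grown overnight at ambient temperature in BHI with 5 mM EGTA and 20 mM MgCl2 to deplete calcium, then adjusted to OD600 0.15-0.25. Compounds in DMSO (≤1% final) at 100, 50, 20 or 10 µM final, in triplicate. Plates shaken 1 h at ambient temperature, then 2 h at 37 °C. Decanal added within 30 min and luminescence read at once. Result is % inhibition of light versus control.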
In general terms: A reporter such as luciferase makes a cellular process visible.

For experiment [2], the system named is Yersinia pseudotuberculosis. As to the kind of experiment: Effect on T3S in Yersinia pseudotuberculosis 3 pIB29 assessed as inhibition of light emission at 100 uM by luciferase reporter gene assay. The method in brief: as §1
Experiment [3] relates to Yersinia pseudotuberculosis. As to the kind of experiment: Effect on T3S in Yersinia pseudotuberculosis 3 pIB29 assessed as inhibition of light emission at 10 uM by luciferase reporter gene assay. The essentials:
as §1

In experiment [4] the test system is Yersinia pseudotuberculosis. In words: Effect on T3S in Yersinia pseudotuberculosis 3 pIB29 assessed as inhibition of light emission at 50 uM by luciferase reporter gene assay. The method in brief:
as §1

The subject of experiment [5] is Yersinia pseudotuberculosis. As to the kind of experiment: Growth inhibition of Yersinia pseudotuberculosis. Format: functional, organism-based. The essentials:
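Wild-type YPIII-pIB102 diluted to OD600 0.05-0.1 in BHI with 2.5 mM CaCl2. Grown at 37 °C with shaking, with compound at 10, 20, 50 or 100 µM. Absorbance read at 600 nm periodically, or at 595 nm hourly, over six hours and compared with the control growth curve.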

The target in experiment [6] is Tyrosine-protein phosphatase YopH (Yersinia pseudotuberculosis serotype I (strain IP32953)) (UniProt P08538). In words: Inhibition of Yersinia pseudotuberculosis YP3-pIB102 YopH at 20 uM. The essentials:
(§2)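 Strain YPIII-pIB102 grown overnight at 26 °C in BHI with 25 µg/ml chloramphenicol. Diluted to OD600 0.08 in calcium-depleted BHI (5 mM EGTA, 20 mM MgCl2), with compound at 100, 50, 20 or 10 µM, and shaken 2 h at 37 °C. Culture aliquot added to 25 mM p-nitrophenyl phosphate, 40 mM MES pH 5.0 and 1.6 mM DTT for 15 min at 37 °C. Stopped with NaOH and read at A405. Triplicates; result is % inhibition of secreted YopH activity.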

The target is the same in experiment [7]. As to the kind of experiment: Inhibition of Yersinia pseudotuberculosis YP3-pIB102 YopH at 100 uM. The essentials: as §2
Experiment [8] has the same target. As to the kind of experiment: Inhibition of Yersinia pseudotuberculosis YP3-pIB102 YopH at 50 uM. The method in brief: as §2
For experiment [9] the target is unchanged. As to the kind of experiment: Inhibition of Yersinia pseudotuberculosis YP3-pIB102 YopH at 10 uM. The essentials:
as §2

Sequence of Tyrosine-protein phosphatase YopH (Yersinia pseudotuberculosis serotype I (strain IP32953)) (P08538 whole entry): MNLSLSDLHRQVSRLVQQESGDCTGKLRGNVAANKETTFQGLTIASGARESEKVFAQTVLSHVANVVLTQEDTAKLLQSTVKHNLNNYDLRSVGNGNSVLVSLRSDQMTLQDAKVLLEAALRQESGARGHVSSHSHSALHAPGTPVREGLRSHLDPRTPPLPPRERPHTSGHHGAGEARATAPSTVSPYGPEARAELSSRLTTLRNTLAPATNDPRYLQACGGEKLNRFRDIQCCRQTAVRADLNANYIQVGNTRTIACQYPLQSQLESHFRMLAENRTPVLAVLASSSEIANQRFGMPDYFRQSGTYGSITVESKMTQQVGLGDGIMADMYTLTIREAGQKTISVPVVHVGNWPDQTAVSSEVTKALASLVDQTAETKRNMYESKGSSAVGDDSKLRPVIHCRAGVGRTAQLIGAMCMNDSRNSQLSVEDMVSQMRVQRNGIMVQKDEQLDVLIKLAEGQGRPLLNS

Usually inhibition stands for the drop in the measured response relative to a control, in per cent. In the case of `O=C(Nc1ccc(Cl)c(Cl)c1)c1ccccc1NS(=O)(=O)c1cccc2nsnc12`, the inhibition in experiment [1] came to 10%; in experiment [2], 13%; in experiment [3] it was 5%; in [4], 11%. Further, in experiment [5], the result was inactive.
For `O=C(Nc1ccc(F)cc1)c1cc(F)c(F)cc1NS(=O)(=O)c1cccc(F)c1`, the inhibition in experiment [1] was 51%; in experiment [6] it was 54%; in experiment [7], 70%; in experiment [8], 63%; in experiment [2], 75%; in experiment [3] it was 22%. Besides, the figures for the inhibition in experiment [4] and in experiment [9] were 71% and 27%, respectively. Besides, the outcome in experiment [5] was inactive.
On to `O=C(Nc1ccc(Cl)cc1)c1ccccc1NS(=O)(=O)c1cccc2nsnc12`, for which the inhibition was 5% in experiment [1], 18% in [2], -1% in [3] and 12% in experiment [4]. In addition, the result in experiment [5] was inactive.
Take `COc1ccc(NC(=O)c2ccc(Cl)cc2NS(=O)(=O)c2cccc(F)c2)cc1`: the inhibition in experiment [1] is 9%; in [2], 51%; in [3] it was 5%; in [4], 32%. Further, the outcome in experiment [5] was inactive.
On to `O=C(Nc1cccc(Cl)c1)c1cc(Cl)ccc1NS(=O)(=O)c1cccc2nsnc12`, for which the inhibition came to 13% in experiment [1], 55% in experiment [2], 3% in experiment [3] and 47% in [4]. Also, the result in [5] was inactive.
For `O=C(Nc1ccc(F)cc1)c1cc(Cl)ccc1NS(=O)(=O)c1cc(Cl)cc(Cl)c1O` the same measures were 43%, 88%, 13%, 79% and “inactive”.
Taken in the same sequence, the figures for `CN(C)c1ccc(NC(=O)c2cc(Cl)ccc2NS(=O)(=O)c2ccccc2)cc1` were 1%, 1%, 0%, 2% and “inactive”.
On to `O=C(Nc1ccc2c(c1)OCO2)c1ccc(Cl)cc1NS(=O)(=O)c1ccc(Cl)c(Cl)c1`, for which the inhibition came to 66% in experiment [1]; 60% in [6]; 59% in [7]; 64% in [8]; 69% in [2]; 37% in [3]. The inhibition in experiment [4] amounted to 74%; in experiment [9], 33%. Besides, the outcome in experiment [5] was inactive.
For `O=C(Nc1ccc(F)cc1)c1ccc(Cl)cc1NS(=O)(=O)c1ccc(Cl)c(Cl)c1`, the outcome in experiment [5] was inactive.
On to `O=C(Nc1ccc(F)c(F)c1)c1cc(F)c(F)cc1NS(=O)(=O)c1cccc([N+](=O)[O-])c1`, for which the inhibition in [1] is 2%; in experiment [2] it was 49%; in [3], -2%; in experiment [4], 23%. The outcome in [5] was inactive.
As to `CN(C)c1ccc(NC(=O)c2cc(Cl)ccc2NS(=O)(=O)c2cccc([N+](=O)[O-])c2)cc1`, the inhibition worked out at 4% in experiment [1], 7% in [2], 3% in experiment [3] and 8% in experiment [4]. For the same compound, the outcome in experiment [5] was inactive.
Take `O=C(Nc1ccc2c(c1)OCO2)c1ccc(Cl)cc1NS(=O)(=O)c1ccccc1`: the inhibition worked out at 7% in experiment [1]; 19% in experiment [6]; 34% in [7]; 25% in [8]; 15% in experiment [2]; 4% in experiment [3]. The inhibition in experiment [4] stood at 10%; in [9], 14%. Also, the outcome in [5] was inactive.
Take `O=C(Nc1ccc(Cl)c(Cl)c1)c1cc(F)c(F)cc1NS(=O)(=O)c1cc(Cl)cc(Cl)c1O`: the inhibition in experiment [1] was 85%; in experiment [6] it was 82%; in experiment [7] it was 81%; in experiment [8], 80%; in [2], 92%; in experiment [3], 69%. Further, the inhibition in experiment [4] is 92%; in [9] it was 57%. Further, in experiment [5], the outcome was inactive.
With `COc1ccc(NC(=O)c2ccc(Cl)cc2NS(=O)(=O)c2ccc(Cl)c(Cl)c2)cc1`, the inhibition was determined as 67% in [1]; 60% in [6]; 34% in experiment [7]; 35% in experiment [8]; 72% in experiment [2]; 43% in experiment [3]. In addition, the inhibition is 72% in experiment [4] and 35% in experiment [9]. Besides, in [5], the outcome was inactive.
Regarding `O=C(Nc1ccc(Cl)c(Cl)c1)c1cc(F)c(F)cc1NS(=O)(=O)c1cccc([N+](=O)[O-])c1`, the inhibition is 33% in experiment [1]; 67% in experiment [6]; 81% in [7]; 74% in [8]; 90% in experiment [2]; 9% in [3]. The inhibition was 79% in experiment [4] and 26% in experiment [9]. In experiment [5], the result was inactive.
For `O=C(Nc1ccccc1)c1cc(Cl)ccc1NS(=O)(=O)c1cccc2nsnc12`, the inhibition in [1] was 1%; in [2] it was 20%; in experiment [3] it was -2%; in experiment [4], 9%. Moreover, the result in experiment [5] was inactive.
For `Cc1ccc(S(=O)(=O)Nc2cc(F)c(F)cc2C(=O)Nc2ccc(Cl)c(Cl)c2)cc1` the same measures were 9%, 2%, 57%, 1% and “inactive”.
For `O=C(Nc1ccc(Cl)c(Cl)c1)c1ccc(Cl)cc1NS(=O)(=O)c1cccc2nsnc12` the same measures were 61%, 68%, 35%, 71% and “inactive”.
For `O=C(Nc1ccc(Cl)c(Cl)c1)c1cc(F)c(F)cc1NS(=O)(=O)c1cccc2nsnc12` the same measures were 39%, 80%, 9%, 66% and “inactive”.
For `O=C(Nc1ccc(F)c(Cl)c1)c1cc(Cl)ccc1NS(=O)(=O)c1ccc(Cl)c(Cl)c1`, in experiment [5], the outcome was inactive.
Regarding `O=C(Nc1ccc2cccnc2c1)c1cc(Cl)ccc1NS(=O)(=O)c1ccc(Cl)c(Cl)c1`, the inhibition in [1] was 51%; in experiment [2] it was 52%; in experiment [3], 18%; in experiment [4], 59%. For the same compound, the outcome in experiment [5] was inactive.
As to `CC(=O)c1ccc(S(=O)(=O)Nc2cc(Cl)ccc2C(=O)Nc2ccc(F)c(Cl)c2)cc1`, the inhibition in experiment [1] is 33%; in [2], 72%; in experiment [3], 11%; in experiment [4], 70%. In addition, the result in [5] was inactive.
For `O=C(Nc1ccc(F)c(F)c1)c1ccc(Cl)cc1NS(=O)(=O)c1cccc2nsnc12` the same measures were 17%, 63%, 9%, 50% and “inactive”.
For `O=C(Nc1ccc2cccnc2c1)c1cc(Cl)ccc1NS(=O)(=O)c1ccccc1` the same measures were 2%, 10%, 0%, 7% and “inactive”.
For `O=C(Nc1ccc(F)c(F)c1)c1ccc(Cl)cc1NS(=O)(=O)c1cc(Cl)cc(Cl)c1O` the same measures were 50%, 87%, 15%, 86% and “inactive”.
`O=C(Nc1ccc(Cl)c(Cl)c1)c1cc(Cl)ccc1NS(=O)(=O)c1ccccc1`: the inhibition in experiment [1] is 70%; in experiment [2] it was 70%; in experiment [3] it was 58%; in experiment [4] it was 73%. Moreover, the outcome in experiment [5] was inactive.

For the origin of these results see ChEMBL document CHEMBL1137500, “Inhibitors of type III secretion in Yersinia: design, synthesis and multivariate QSAR of 2-arylsulfonylamino-benzanilides” (Bioorg Med Chem, 2007).
